Results taken from ChEMBL document CHEMBL2021801, “Thienopyridine ureas as dual inhibitors of the VEGF and Aurora kinase families” (Bioorg Med Chem Lett, 2012).
pIC50: −log10 of the molar value. Blank lines part the entries; values can stand above or below the compound they belong to.

Key:
[1] = Oral bioavailability in CD1 (ICR) mouse at 10 mg/kg; type: ADME, organism-based; settings: in vivo
[2] = Half life in CD1 (ICR) mouse at 3 mg/kg, iv; type: ADME, organism-based; design: dose 3 mg/kg, route intravenous; settings: in vivo
Mus musculus = experiment: In vivo inhibition of KDR in po dosed mouse assessed as estradiol-induced uterine edema; type: functional
[3] = AUC in CD1 (ICR) mouse at 10 mg/kg, po; type: ADME, organism-based; design: dose 10 mg/kg, route oral; settings: plasma
[4] = Volume of distribution in CD1 (ICR) mouse at 3 mg/kg, iv; type: ADME, organism-based; design: dose 3 mg/kg, route intravenous; settings: in vivo
Cytochrome P450 3A4 [5] = molecular target: T1, Cytochrome P450 3A4 (Homo sapiens, UniProt P08684); experiment: Inhibition of CYP3A4 up to 10 uM; type: ADME
T1 sequence (P08684 whole entry): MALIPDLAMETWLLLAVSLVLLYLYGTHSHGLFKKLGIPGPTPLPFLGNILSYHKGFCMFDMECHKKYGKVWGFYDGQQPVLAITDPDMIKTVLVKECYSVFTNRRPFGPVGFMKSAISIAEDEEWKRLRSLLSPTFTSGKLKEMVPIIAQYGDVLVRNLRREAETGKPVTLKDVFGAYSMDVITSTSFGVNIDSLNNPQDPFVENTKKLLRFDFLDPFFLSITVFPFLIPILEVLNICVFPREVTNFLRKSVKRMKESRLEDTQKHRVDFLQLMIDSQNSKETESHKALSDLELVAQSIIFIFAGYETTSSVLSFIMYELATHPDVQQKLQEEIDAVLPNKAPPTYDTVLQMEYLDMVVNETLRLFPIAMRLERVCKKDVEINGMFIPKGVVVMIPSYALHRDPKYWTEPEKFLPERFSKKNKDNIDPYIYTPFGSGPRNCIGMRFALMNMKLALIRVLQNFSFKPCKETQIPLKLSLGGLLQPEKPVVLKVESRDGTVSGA

Aurora kinase B [6] = molecular target: T2, Aurora kinase B (Homo sapiens, UniProt Q96GD4); settings: NCI-H1229
T2 sequence (Q96GD4 whole entry): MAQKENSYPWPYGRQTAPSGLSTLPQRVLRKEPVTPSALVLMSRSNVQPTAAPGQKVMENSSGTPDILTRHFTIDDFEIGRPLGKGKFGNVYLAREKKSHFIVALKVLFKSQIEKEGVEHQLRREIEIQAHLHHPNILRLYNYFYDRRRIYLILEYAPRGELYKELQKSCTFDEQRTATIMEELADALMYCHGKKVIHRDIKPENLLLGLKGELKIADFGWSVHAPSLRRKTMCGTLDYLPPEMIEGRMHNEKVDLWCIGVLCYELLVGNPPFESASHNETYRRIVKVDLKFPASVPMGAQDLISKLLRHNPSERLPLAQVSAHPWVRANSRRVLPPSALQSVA

[7] = Clearance in CD1 (ICR) mouse at 3 mg/kg, iv; type: ADME, organism-based; design: dose 3 mg/kg, route intravenous; settings: in vivo
Aurora kinase B [8] = molecular target: T2, Aurora kinase B; experiment: Inhibition of Aurora B using 1 mM ATP by HTRF assay
[9] = molecular target: T3, Vascular endothelial growth factor receptor 2 (Homo sapiens, UniProt P35968); experiment: Inhibition of KDR using 1 mM ATP by HTRF assay
T3 sequence (P35968 whole entry): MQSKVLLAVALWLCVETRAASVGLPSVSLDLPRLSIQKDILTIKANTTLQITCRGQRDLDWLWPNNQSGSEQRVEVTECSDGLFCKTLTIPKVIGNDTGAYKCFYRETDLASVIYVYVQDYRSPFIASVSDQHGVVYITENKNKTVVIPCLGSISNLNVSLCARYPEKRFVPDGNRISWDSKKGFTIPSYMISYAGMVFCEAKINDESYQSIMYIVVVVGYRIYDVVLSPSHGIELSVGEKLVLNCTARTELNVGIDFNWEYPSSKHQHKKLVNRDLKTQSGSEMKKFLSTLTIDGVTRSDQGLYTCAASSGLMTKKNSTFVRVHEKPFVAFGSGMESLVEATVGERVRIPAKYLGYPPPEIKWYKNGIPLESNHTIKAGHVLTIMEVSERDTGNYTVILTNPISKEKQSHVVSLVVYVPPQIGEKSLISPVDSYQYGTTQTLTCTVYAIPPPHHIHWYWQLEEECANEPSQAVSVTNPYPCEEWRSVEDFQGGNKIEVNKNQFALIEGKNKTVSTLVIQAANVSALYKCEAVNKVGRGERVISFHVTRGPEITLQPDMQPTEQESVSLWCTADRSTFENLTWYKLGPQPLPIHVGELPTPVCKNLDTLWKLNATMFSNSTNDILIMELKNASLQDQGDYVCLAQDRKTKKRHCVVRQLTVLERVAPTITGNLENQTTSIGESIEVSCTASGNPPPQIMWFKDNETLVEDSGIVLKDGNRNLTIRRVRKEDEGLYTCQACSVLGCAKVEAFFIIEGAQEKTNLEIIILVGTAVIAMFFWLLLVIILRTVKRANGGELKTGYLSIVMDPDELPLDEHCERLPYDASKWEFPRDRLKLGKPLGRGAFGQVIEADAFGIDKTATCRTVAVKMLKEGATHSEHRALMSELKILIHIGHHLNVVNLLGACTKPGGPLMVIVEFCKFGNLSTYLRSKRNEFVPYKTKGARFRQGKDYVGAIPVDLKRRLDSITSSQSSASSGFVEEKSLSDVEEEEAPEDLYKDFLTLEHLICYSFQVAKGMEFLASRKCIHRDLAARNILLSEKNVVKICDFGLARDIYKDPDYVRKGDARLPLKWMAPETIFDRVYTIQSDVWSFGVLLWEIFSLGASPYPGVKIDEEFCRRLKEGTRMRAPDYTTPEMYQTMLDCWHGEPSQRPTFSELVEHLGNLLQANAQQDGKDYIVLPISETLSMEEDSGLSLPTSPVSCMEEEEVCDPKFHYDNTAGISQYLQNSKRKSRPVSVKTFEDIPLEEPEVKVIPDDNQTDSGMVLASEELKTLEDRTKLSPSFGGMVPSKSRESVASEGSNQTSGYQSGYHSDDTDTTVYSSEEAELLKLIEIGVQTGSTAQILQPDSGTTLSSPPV

[10] = Lipophilicity, log D of the compound at pH 7; type: physicochemical; settings: buffer
[11] = Plasma clearance in mouse; type: ADME, organism-based
[12] = Plasma clearance in dog; type: ADME, organism-based, Canis lupus familiaris
[13] = molecular target: Voltage-gated inwardly rectifying potassium channel KCNH2 (Homo sapiens, UniProt Q12809); experiment: Inhibition of human Erg by patch clamp assay in absence of plasma protein
Sequence of Voltage-gated inwardly rectifying potassium channel KCNH2 (Q12809 whole entry): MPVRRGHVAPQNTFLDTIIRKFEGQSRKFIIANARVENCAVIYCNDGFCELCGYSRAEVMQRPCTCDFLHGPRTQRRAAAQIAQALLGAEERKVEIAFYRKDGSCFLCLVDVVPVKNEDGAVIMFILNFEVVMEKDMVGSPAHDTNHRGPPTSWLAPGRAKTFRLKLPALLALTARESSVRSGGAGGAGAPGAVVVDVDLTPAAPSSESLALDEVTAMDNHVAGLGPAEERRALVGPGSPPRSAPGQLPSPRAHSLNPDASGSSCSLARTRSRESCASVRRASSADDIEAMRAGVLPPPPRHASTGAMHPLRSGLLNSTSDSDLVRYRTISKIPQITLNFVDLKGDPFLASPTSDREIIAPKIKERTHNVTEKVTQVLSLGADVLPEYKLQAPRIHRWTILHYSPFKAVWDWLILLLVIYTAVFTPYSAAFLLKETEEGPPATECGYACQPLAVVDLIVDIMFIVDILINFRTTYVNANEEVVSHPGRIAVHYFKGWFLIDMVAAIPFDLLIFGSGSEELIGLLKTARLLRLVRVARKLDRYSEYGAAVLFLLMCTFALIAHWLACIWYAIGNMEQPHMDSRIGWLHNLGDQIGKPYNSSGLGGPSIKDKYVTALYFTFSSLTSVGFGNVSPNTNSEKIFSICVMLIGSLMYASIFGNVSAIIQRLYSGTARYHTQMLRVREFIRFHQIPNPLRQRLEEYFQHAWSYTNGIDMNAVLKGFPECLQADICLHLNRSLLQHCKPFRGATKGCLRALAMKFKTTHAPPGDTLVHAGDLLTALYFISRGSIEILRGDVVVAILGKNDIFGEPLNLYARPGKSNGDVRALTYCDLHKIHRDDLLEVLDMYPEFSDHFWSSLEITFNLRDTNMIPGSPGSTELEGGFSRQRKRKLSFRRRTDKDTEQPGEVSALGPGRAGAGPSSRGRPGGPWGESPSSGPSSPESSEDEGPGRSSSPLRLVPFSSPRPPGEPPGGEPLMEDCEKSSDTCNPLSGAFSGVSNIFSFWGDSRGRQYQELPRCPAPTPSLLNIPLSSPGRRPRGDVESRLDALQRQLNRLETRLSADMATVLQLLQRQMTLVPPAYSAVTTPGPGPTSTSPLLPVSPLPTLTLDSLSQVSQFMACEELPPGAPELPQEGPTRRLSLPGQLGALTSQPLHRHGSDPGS

[14] = Volume of distribution at steady state in dog; type: ADME, organism-based, Canis lupus familiaris; settings: in vivo, read-out: Vdss
Canis familiaris [15] = species on record: Canis familiaris; experiment: Cardiotoxicity in dog assessed as QT prolongation time at 32.1 uM plasma concentration; type: toxicity, organism-based, Canis lupus familiaris
[16] = Protein binding in dog; type: ADME, organism-based, Canis lupus familiaris; settings: plasma, read-out: PB
[17] = Aqueous solubility of the compound; type: physicochemical; settings: buffer
Summary of the method: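 Aqueous solubility was measured across the physiological pH range.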

Cytochrome P450 3A4 [18] = molecular target: T1, Cytochrome P450 3A4; experiment: Inhibition of CYP3A4; type: ADME
[19] = Half life in rat; type: ADME, organism-based; settings: in vivo
[20] = Volume of distribution at steady state in mouse; type: ADME, organism-based; settings: in vivo, read-out: Vdss
[21] = Protein binding in mouse; type: ADME, organism-based; settings: plasma, read-out: PB
[22] = Protein binding in rat; type: ADME, organism-based; settings: plasma, read-out: PB
[23] = Half life in dog; type: ADME, organism-based, Canis lupus familiaris; settings: in vivo
[24] = Plasma clearance in rat; type: ADME, organism-based
[25] = Half life in mouse; type: ADME, organism-based; settings: in vivo
[26] = Volume of distribution at steady state in rat; type: ADME, organism-based; settings: in vivo, read-out: Vdss
Canis familiaris [27] = species on record: Canis familiaris; experiment: Cardiotoxicity in dog assessed as QT prolongation time at 117 uM plasma concentration; type: toxicity, organism-based, Canis lupus familiaris
[28] = molecular target: T3, Vascular endothelial growth factor receptor 2; experiment: Inhibition of human KDR phosphorylation expressed in mouse NIH3T3 cells; type: cell-based

SMILES: COc1ccc(NC(=O)Nc2ccc(-c3csc4c(-c5cnn(C)c5)cnc(N)c34)cc2)cc1
- bioavailability [1]: 44%
- half-life [2]: 1.3 h
- ED50 (Mus musculus): 1.3 mg/kg
- AUC [3]: 5220 ng·h/mL
- Vd [4]: 1.5 L/kg
- inhibition (INH) (Cytochrome P450 3A4 [5]): < 20%
- EC15 (Aurora kinase B [6]): 57 nM
- clearance [7]: 15 mL/min/kg
- pIC50 (Aurora kinase B [8]): 6.94
- pIC50 [9]: 8.22

SMILES: CC(C)Cn1cc(-c2cnc(N)c3c(-c4ccc(NC(=O)Nc5cccc(F)c5)cc4)csc23)cn1
- ED50 (Mus musculus): 1.1 mg/kg
- EC15 (Aurora kinase B [6]): 355 nM
- pIC50 (Aurora kinase B [8]): 6.75
- pIC50 [9]: 7.60

SMILES: Nc1ncc(-c2cnn(CCO)c2)c2scc(-c3ccc(NC(=O)Nc4cccc(F)c4)cc3)c12 [ILORASERTIB]
- logD [10]: 4.5
- bioavailability [1]: 47%
- clearance [11]: < 5 mL/min/kg
- clearance [12]: < 5 mL/min/kg
- pIC50 [13]: 6.00
- Vd [14]: 0.4 L/kg
- Time (Canis familiaris [15]): 11 ms
- fraction unbound [16]: < 0.01
- solubility [17]: < 78 µM
- half-life [2]: 4.7 h
- ED50 (Mus musculus): 3.2 mg/kg
- AUC [3]: 18600 ng·h/mL
- pIC50 (Cytochrome P450 3A4 [18]): < 4.52
- half-life [19]: 4 h
- Vd [4]: 1.7 L/kg
- inhibition (INH) (Cytochrome P450 3A4 [5]): < 20%
- EC15 (Aurora kinase B [6]): 12 nM
- clearance [7]: 5 mL/min/kg
- Vd [20]: 0.4 L/kg
- fraction unbound [21]: < 0.01
- fraction unbound [22]: < 0.01
- half-life [23]: 4 h
- clearance [24]: < 5 mL/min/kg
- half-life [25]: 4 h
- Vd [26]: 0.4 L/kg
- Time (Canis familiaris [27]): 25 ms

SMILES: Cc1cccc(NC(=O)Nc2ccc(-c3csc4c(-c5ccsc5)cnc(N)c34)cc2)c1
- EC15 (Aurora kinase B [6]): > 300 nM
- pIC50 (Aurora kinase B [8]): 6.75
- pIC50 [9]: 8.05
- pIC50 [28]: 7.51

SMILES: Cn1cc(-c2cnc(N)c3c(-c4ccc(NC(=O)Nc5cccc(Cl)c5)cc4)csc23)cn1
- ED50 (Mus musculus): 2 mg/kg
- EC15 (Aurora kinase B [6]): 18 nM
- pIC50 (Aurora kinase B [8]): 7.15
- pIC50 [9]: 8.15

SMILES: Cc1cccc(NC(=O)Nc2ccc(-c3csc4c(-c5ccccc5)cnc(N)c34)cc2)c1
- pIC50 (Aurora kinase B [8]): 5.48

Continued, in another order:

- EC15 (Aurora kinase B [6]): 64 nM
- pIC50 (Aurora kinase B [8]): 7.30
SMILES: Cc1ccc(NC(=O)Nc2ccc(-c3csc4c(-c5cnn(C)c5)cnc(N)c34)cc2)cc1
- ED50 (Mus musculus): 1 mg/kg

- EC15 (Aurora kinase B [6]): 141 nM
- pIC50 (Aurora kinase B [8]): 7.96
SMILES: Cc1cccc(NC(=O)Nc2ccc(-c3csc4c(C#CCN(C)C)cnc(N)c34)cc2)c1

- bioavailability [1]: 42%
- half-life [2]: 2.9 h
- AUC [3]: 14600 ng·h/mL
- Vd [4]: 1.2 L/kg
- inhibition (INH) (Cytochrome P450 3A4 [5]): < 20%
- EC15 (Aurora kinase B [6]): 2 nM
- clearance [7]: 5 mL/min/kg
- pIC50 (Aurora kinase B [8]): 9.00
SMILES: C[C@@H](O)Cn1cc(-c2cnc(N)c3c(-c4ccc(NC(=O)Nc5cccc(F)c5)cc4)csc23)cn1
- ED50 (Mus musculus): 1.2 mg/kg

- EC15 (Aurora kinase B [6]): 12 nM
- pIC50 (Aurora kinase B [8]): 7.77
- pIC50 [9]: 8.52
SMILES: Cn1cc(-c2cnc(N)c3c(-c4ccc(NC(=O)Nc5ccc(OC(F)(F)F)cc5)cc4)csc23)cn1
- ED50 (Mus musculus): 2.6 mg/kg

- EC15 (Aurora kinase B [6]): < 30 nM
- pIC50 (Aurora kinase B [8]): 7.74
- pIC50 [9]: 8.52
SMILES: Cn1cc(-c2cnc(N)c3c(-c4ccc(NC(=O)Nc5ccccc5F)cc4)csc23)cn1
- ED50 (Mus musculus): 1.1 mg/kg

- EC15 (Aurora kinase B [6]): 9 nM
- pIC50 (Aurora kinase B [8]): 8.22
- pIC50 [9]: 8.52
SMILES: Cn1cc(-c2cnc(N)c3c(-c4ccc(NC(=O)Nc5ccccc5)cc4)csc23)cn1
- ED50 (Mus musculus): 0.3 mg/kg

- EC15 (Aurora kinase B [6]): < 3 nM
- pIC50 (Aurora kinase B [8]): 8.10
- pIC50 [9]: 8.40
SMILES: Nc1ncc(-c2cnn(CCN3CCCCC3)c2)c2scc(-c3ccc(NC(=O)Nc4cccc(F)c4)cc3)c12
- ED50 (Mus musculus): > 10 mg/kg

- EC15 (Aurora kinase B [6]): > 100 nM
- pIC50 (Aurora kinase B [8]): 7.28
- pIC50 [9]: 8.22
SMILES: COc1ccccc1NC(=O)Nc1ccc(-c2csc3c(-c4cnn(C)c4)cnc(N)c23)cc1
- ED50 (Mus musculus): 8 mg/kg

- EC15 (Aurora kinase B [6]): < 1 nM
- pIC50 (Aurora kinase B [8]): 8.70
- pIC50 [9]: 8.70
SMILES: Nc1ncc(-c2cnn(CCCN3CC[C@@H](O)C3)c2)c2scc(-c3ccc(NC(=O)Nc4cccc(F)c4)cc3)c12

- EC15 (Aurora kinase B [6]): 4 nM
- pIC50 (Aurora kinase B [8]): 7.96
- pIC50 [9]: 9.00
SMILES: CS(=O)(=O)CCn1cc(-c2cnc(N)c3c(-c4ccc(NC(=O)Nc5cccc(F)c5)cc4)csc23)cn1
- ED50 (Mus musculus): 10 mg/kg
